In PMC3082038 (Cancer Chemotherapy and Pharmacology, 2010):

Tests used:
t-PA = test: Angiogenesis-related factor: t-PA; type: in vivo, human
Procedure, shortened: (§1)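 Plasma and urine were collected from patients before treatment and after day 8 and day 28 of oral test compound dosing, and analysed at a central commercial laboratory. ELISA kits were used for human VEGF (plasma and urine), ELAM-1, VCAM-1 and soluble t-PA. Soluble PAI-1 was measured by latex photometric immunoassay. Values are reported as median (range) per time point.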

[1] = Urinary excretion of TSU-68; type: in vivo, human; conditions: all dose levels
Procedure, shortened: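 Urine was collected in 0–12 h (b.i.d.) or 0–6/0–12 h (t.i.d.) intervals after selected doses, plus pre-dose and up to 24 h after the final sampled dose. Drug was measured by validated HPLC-UV (LLOQ 0.1 μg/ml), and excretion was expressed as % of dose.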

urinary VEGF = test: Angiogenesis-related factor: urinary VEGF; type: in vivo, human
Procedure, shortened: as §1

VCAM-1 = test: Angiogenesis-related factor: VCAM-1; type: in vivo, human
Procedure, shortened: as §1

[2] = tested on: liver cytochrome P450, CYP1A1/2; conditions: non-clinical studies; cited from earlier work

## Cc1[nH]c(/C=C2\C(=O)Nc3ccccc32)c(C)c1CCC(=O)O [TSU-68, (Z)-5-[(1,2-dihydro-2-oxo-3H-indol-3-ylidene)methyl]-2,4-dimethyl-1H-pyrrole-3-propanoic acid]
t-PA; day 8, 23 patients
  t-PA, median: 7.2 ng/mL
  t-PA, range: 3.3 to 14.3 ng/mL
t-PA; day 28, 22 patients
  t-PA, median: 6.8 ng/mL
  t-PA, range: 2.9 to 13.5 ng/mL
[1]
  Urinary excretion of TSU-68: below 1 % of dose
Urinary VEGF; day 8, 23 patients
  Urinary VEGF, median: 144 pg/mL
  Urinary VEGF, range: <31 to 1210 pg/mL
Urinary VEGF; day 28, 22 patients
  Urinary VEGF, median: 162.5 pg/mL
  Urinary VEGF, range: 68 to 730 pg/mL
VCAM-1; day 8, 23 patients
  VCAM-1, median: 562 ng/mL
  VCAM-1, range: 303–1,140 ng/ml
VCAM-1; day 28, 22 patients
  VCAM-1, median: 545.5 ng/mL
  VCAM-1, range: 355 to 988 ng/mL
[2]
  Effect on liver cytochrome P450, CYP1A1/2 involved in its own metabolism: induction
